The source made the active and inactive calls. No cut-off for these calls is given here.
Columns and labels:
LoVo [1] = assay: Cytotoxicity against human LoVo cells after 72 hrs by MTT assay; assay type: functional, cell-based
Summary of the method: (§1)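 Log-phase cells seeded at 40000–50000 cells/mL, attached overnight, then exposed to 10^-4–10^-9 M compound for 72 h at 37 °C, 5% CO₂. Viable cells measured by MTT, absorbance 570 nm. Triplicates in at least three independent assays; IC50 by nonlinear regression.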

CCRF-CEM = assay: Cytotoxicity against human CEM cells after 72 hrs by MTT assay; assay type: functional, cell-based; summary of the method: as §1
MDA-MB-435 = assay: Cytotoxicity against human MDA-MB-435 cells after 72 hrs by MTT assay; assay type: functional, cell-based; details: MDA-MB-435, 72 h; summary of the method: as §1
Bos taurus = organism: Bos taurus; assay: Inhibition of bovine brain tubulin polymerization at 10 uM after 60 mins by turbidimetry analysis
LoVo [2] = assay: Cell cycle arrest in human LoVo cells assessed as accumulation at G2/M phase at 5 uM after 24 hrs using propidium iodide staining by flow cytometry (reference value: 13%); assay type: functional
Summary of the method: (§2)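 LOVO cells (10⁶) treated 24 h with compound; pelleted, fixed in citrate buffer, RNase A 20 min, then propidium iodide 20 min. DNA content read by flow cytometry to give percentage of cells per cycle phase, untreated cells as control.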

LoVo [3] = assay: Cell cycle arrest in human LoVo cells assessed as accumulation at G2/M phase at 25 uM after 24 hrs using propidium iodide staining by flow cytometry relative to control; assay type: functional; summary of the method: as §2

SMILES | IC50 (LoVo [1]) [µM] | IC50 (CCRF-CEM) [µM] | IC50 (MDA-MB-435) [µM] | inhibition (Bos taurus) | Activity (LoVo [2]) [%] | Activity (LoVo [3]) [%]
COc1cc(-c2[nH]c(=O)[nH]c2C(=O)Nc2cccc(Cl)c2)cc(OC)c1OC | 3.62 | 4.8 | 4.77 | – | – | –
COc1ccc(NC(=O)c2[nH]c(=O)[nH]c2-c2cc(OC)c(OC)c(OC)c2)cc1 | 35.6 | 2.3 | 17.4 | – | – | –
COc1ccc(NC(=O)c2[nH]c(=O)[nH]c2-c2cc(OC)c(OC)c(OC)c2)cc1[N+](=O)[O-] | 43.9 | > 200 | > 240 | inactive | – | –
COc1ccc(NC(=O)c2[nH]c(=O)[nH]c2-c2cc(OC)c(OC)c(OC)c2)cc1OC | 11.9 | 4.19 | 4.87 | – | – | –
COc1cc(-c2[nH]c(=O)[nH]c2C(=O)Nc2cccc3ccccc23)cc(OC)c1OC | 3.46 | 11.9 | 9.32 | – | – | –
COc1cc(-c2[nH]c(=O)[nH]c2C(=O)Nc2ccccc2)cc(OC)c1OC | 77.6 | 45.9 | 40.4 | – | – | –
COc1cc(-c2[nH]c(=O)[nH]c2C(=O)Nc2ccc(C)cc2)cc(OC)c1OC | 4.67 | 0.24 | 0.63 | Active | – | –
COc1ccc(NC(=O)c2[nH]c(=O)[nH]c2-c2cc(OC)c(OC)c(OC)c2)cc1N | 3.4 | 0.33 | 0.62 | Active | 28 | 74
COc1cc2c(c(OC)c1OC)-c1ccc(OC)c(=O)cc1[C@@H](NC(C)=O)CC2 [COLCHICINE] | 0.101 | 0.0172 | 0.0073 | – | – | –
COc1cc(-c2[nH]c(=O)[nH]c2C(=O)Nc2ccc(C)c(Cl)c2)cc(OC)c1OC | 5.46 | 2.11 | 8.34 | – | – | –
COc1cc(-c2[nH]c(=O)[nH]c2C(=O)Nc2ccc(Cl)cc2)cc(OC)c1OC | 110 | > 200 | 152 | – | – | –
COc1cc(-c2[nH]c(=O)[nH]c2C(=O)Nc2cccc(C)c2)cc(OC)c1OC | 0.62 | 0.18 | 0.76 | Active | – | –
COc1cc(-c2[nH]c(=O)[nH]c2C(=O)Nc2ccc(C(C)(C)C)cc2)cc(OC)c1OC | 34 | 38.8 | 32.2 | – | – | –
COc1cc(-c2[nH]c(=O)[nH]c2C(=O)Nc2ccc(Cl)c(Cl)c2)cc(OC)c1OC | 4.93 | 12.1 | 19.2 | – | – | –
COc1cc(-c2[nH]c(=O)[nH]c2C(=O)Nc2cc(C)cc(C)c2)cc(OC)c1OC | 23.4 | 19.4 | 33.8 | – | – | –
COc1cc(-c2[nH]c(=O)[nH]c2C(=O)Nc2cccc([N+](=O)[O-])c2)cc(OC)c1OC | 35 | > 200 | 44.2 | – | – | –

Source: ChEMBL document CHEMBL1777697, “Imidazolone-amide bridges and their effects on tubulin polymerization in cis-locked vinylogous combretastatin-A4 analogues: synthesis and biological evaluation” (Bioorg Med Chem, 2011)
